TLR4 MyD88 comp = TLR4-MyD88 interaction inhibition in cells; hit rate 0.18% among 200,000; AID 861; O00206+Q99836; HeLa CL3-4 TLR4/MyD88 BLA complementation, FRET ratio; inhibition, % at 8.4 µM; in the data active = inhibition above about 25%;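 note: 0% = vehicle and 100% = reference inhibitor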
MT1-MMP act inh = blocks activation of human MT1-MMP; AID 651647; P50281; GFP/RFP ratio change, % at 20 µM; HT1080 RFP-PRO-GFP cells, GFP/RFP ratio fluorescence, overnight; percent of plate control window, DMSO zero; hit rate 0.061% among 360,000;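 active = GFP/RFP ratio change of at least 30% with cell ATP level not reduced by more than half and red fluorescence within 50% of control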
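system = RFP-PRO-GFP reporter HT1080 cells | dosing = 20 µM single dose, 1% DMSO | timing = overnight cell settling, then overnight compound exposure, 37 °C, 5% CO2 | read-out basis = GFP/RFP fluorescence ratio | controls = DMSO and RFP-L50D-GFP cell wells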
NOD2 RIPK2 PPI = NOD2-RIPK2 protein interaction inhibition; CHO BLA complementation NOD2-RIPK2, CCF4 ratio; inhibition, % at 4.98 µM; hit rate 0.38% among 360,000; in the data active = inhibition above about 21%;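 note: 0% = vehicle only and 100% = reference blocker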
TLR9-MyD88 inh = TLR9-MyD88 interaction inhibition | CHO BLA complementation TLR9-MyD88, CCF4 FRET ratio | inhibition, % at 4.98 µM | hit rate 0.21% among 340,000;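 active = inhibition above the mean over all tested compounds plus 3 SD, cut at about 21% in these data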;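 note: 0% = DMSO only wells and 100% = clavulanate BLA inhibitor control wells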
SKN-1 inh = C. elegans SKN-1 inhibition. C. elegans VP596 Pgst-4::GFP/RFP ratio, acrylamide-induced, 24 h. inhibition, % at 21.8 µM. hit rate 0.49% among 360,000;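 active = interference check ratio from 0.5 to 1.5 plus GFP to RFP signal ratio inhibition reaching or exceeding a fixed threshold, cut at about 30% in these data, passing the limit was not always enough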
TLR9-MyD88 cf = confirmation of human TLR9-MyD88 binding inhibitors. inhibition, % at 4.98 µM. CHO TLR9/MyD88 BLA complementation, CCF4 FRET ratio. shares compounds with TLR9-MyD88 inh. hit rate 51% among 680;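 active = mean inhibition across three repeats above about 21% taken from the earlier screen, limit read from the data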;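 note: blue over green emission ratio reports constitutive TLR9 MyD88 association via BLA complementation; 0% = DMSO vehicle wells and 100% = clavulanate BLA inhibitor wells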
Target sequence (Q9NR96 whole entry, looked up): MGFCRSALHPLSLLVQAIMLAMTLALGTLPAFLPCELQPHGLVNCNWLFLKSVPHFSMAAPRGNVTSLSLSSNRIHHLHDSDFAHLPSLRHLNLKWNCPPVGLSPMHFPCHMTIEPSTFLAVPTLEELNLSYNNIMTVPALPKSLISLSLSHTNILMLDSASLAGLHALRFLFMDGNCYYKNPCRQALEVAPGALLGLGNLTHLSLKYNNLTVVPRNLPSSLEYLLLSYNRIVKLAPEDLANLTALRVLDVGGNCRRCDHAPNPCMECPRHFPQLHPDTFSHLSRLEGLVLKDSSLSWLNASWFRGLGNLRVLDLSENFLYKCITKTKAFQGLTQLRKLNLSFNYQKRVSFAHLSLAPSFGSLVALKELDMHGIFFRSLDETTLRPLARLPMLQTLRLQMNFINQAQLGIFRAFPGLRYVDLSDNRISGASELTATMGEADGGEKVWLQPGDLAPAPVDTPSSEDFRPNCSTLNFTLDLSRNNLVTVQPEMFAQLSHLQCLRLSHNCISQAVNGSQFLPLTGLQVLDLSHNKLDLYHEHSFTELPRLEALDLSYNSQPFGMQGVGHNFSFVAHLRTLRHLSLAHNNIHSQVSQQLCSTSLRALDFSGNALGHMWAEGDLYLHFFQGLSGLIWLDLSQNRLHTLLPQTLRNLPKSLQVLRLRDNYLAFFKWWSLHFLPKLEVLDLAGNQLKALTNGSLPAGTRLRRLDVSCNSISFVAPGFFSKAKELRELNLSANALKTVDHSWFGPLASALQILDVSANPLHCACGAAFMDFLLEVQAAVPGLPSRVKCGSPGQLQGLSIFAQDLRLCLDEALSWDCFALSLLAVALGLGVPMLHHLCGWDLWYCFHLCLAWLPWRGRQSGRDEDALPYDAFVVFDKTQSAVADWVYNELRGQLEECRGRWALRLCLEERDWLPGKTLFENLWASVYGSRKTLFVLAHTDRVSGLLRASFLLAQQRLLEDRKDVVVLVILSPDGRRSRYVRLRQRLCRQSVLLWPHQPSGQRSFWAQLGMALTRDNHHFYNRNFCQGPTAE
BLA nonselective = counter-screen for TLR9-MyD88 inhibitors: non-selective beta-lactamase inhibitors | AID 540251 | hit rate 7% among 680 | CHO-BLA cells, CCF4 FRET ratio, BLA reporter | inhibition, % at 4.98 µM | shares compounds with TLR9-MyD88 inh;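 active = mean inhibition above a 50% cutoff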;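 note: counterscreen of TLR9-MyD88 hits on CMV-driven BLA in CHO-K1 cells; 0% = DMSO alone and 100% = clavulanate blocking BLA; higher means less blue over green ratio so more BLA blockade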
TLR9 CHO cytotox = counter-screen for TLR9-MyD88 inhibitors: cytotoxicity in CHO cells; luminescence; hit rate 39% among 680; inhibition, % at 4.98 µM; shares compounds with TLR9-MyD88 inh; in the data active = inhibition above about 11%
Starred values were filed as active, the others as inactive. Compounds with a hit are over-represented: about 0.99% of the library has one in this group of screens.

COCc1cc(=O)[nH]c(SCCS(=O)(=O)c2ccc(Cl)cc2Cl)n1 was read as MT1-MMP act inh 5, NOD2 RIPK2 PPI 0, TLR9-MyD88 inh -18 and SKN-1 inh -9.
For COc1cc(N2C(=O)C=CC2=O)ccc1N1C(=O)C=CC1=O the results were MT1-MMP act inh 1, NOD2 RIPK2 PPI 26*, TLR9-MyD88 inh 39*, SKN-1 inh 12, TLR9-MyD88 cf 64*, BLA nonselective 44 and TLR9 CHO cytotox 101*.
Screening CCn1c(/C=C/c2cc[n+](C)cc2)nc2ccccc21 returned MT1-MMP act inh -12, NOD2 RIPK2 PPI 17, TLR9-MyD88 inh 24*, SKN-1 inh -11, TLR9-MyD88 cf 12, BLA nonselective 15 and TLR9 CHO cytotox -1.
For COC(=O)c1ccc(Cn2c(O)c(N=O)c3ccccc32)o1 the results were TLR4 MyD88 comp -3, MT1-MMP act inh 0, NOD2 RIPK2 PPI 2, TLR9-MyD88 inh 26*, SKN-1 inh -20, TLR9-MyD88 cf 8, BLA nonselective 7 and TLR9 CHO cytotox 3.
CC12CC3CC(C)(C1)CC(C(=O)NCc1cccnc1)(C3)C2 was read as MT1-MMP act inh 4, NOD2 RIPK2 PPI 2, TLR9-MyD88 inh 5 and SKN-1 inh -6.
Screening Cc1ccc(/C(N)=N/OC(=O)CSc2ccccc2)cc1 returned TLR4 MyD88 comp -13, MT1-MMP act inh -2, NOD2 RIPK2 PPI -2, TLR9-MyD88 inh -4 and SKN-1 inh 4.
CS(=O)(=O)c1cnc(-c2cccnc2)nc1N was read as TLR4 MyD88 comp -2, MT1-MMP act inh -1, NOD2 RIPK2 PPI -12, TLR9-MyD88 inh 22*, SKN-1 inh 4, TLR9-MyD88 cf 0, BLA nonselective -1 and TLR9 CHO cytotox 6.
Screening O=C(Cn1c(=O)[nH]c2sc3c(c2c1=O)CCCC3)NCC1CCCO1 (stereo not drawn) returned MT1-MMP act inh -5, NOD2 RIPK2 PPI -17, TLR9-MyD88 inh 7 and SKN-1 inh -8.
CCCCn1nnc(NC(=O)c2sc3cc(Cl)ccc3c2Cl)n1 was read as TLR4 MyD88 comp -5, MT1-MMP act inh 0, NOD2 RIPK2 PPI -2, TLR9-MyD88 inh -5 and SKN-1 inh 15.
CCN(CC)c1ccc(/C=C/C(=O)c2cccnc2)cc1 was read as TLR4 MyD88 comp -15, NOD2 RIPK2 PPI -18, TLR9-MyD88 inh 0 and SKN-1 inh 1.
Screening O=C(NCc1cccc(F)c1)c1cccc2c1C(=O)c1ccc(N3CCC(Cc4ccccc4)CC3)cc1S2(=O)=O returned MT1-MMP act inh -114, NOD2 RIPK2 PPI 21*, TLR9-MyD88 inh 50*, SKN-1 inh -1, TLR9-MyD88 cf 44*, BLA nonselective 46 and TLR9 CHO cytotox 7.
`OCCCc1nc2n(n1)C(c1cccs1)C=C(c1ccccc1)N2` (stereo not drawn) gave TLR4 MyD88 comp 24.
Cc1cc(C)nc(SCC(=O)NN=Cc2ccc(C)o2)n1 was read as MT1-MMP act inh -6, NOD2 RIPK2 PPI -1, TLR9-MyD88 inh -1 and SKN-1 inh 0.
CCOC(=O)[C@H]1[C@H]2COc3ccc(C)cc3[C@@H]2N2C(=O)CN(Cc3ccco3)C(=O)[C@@]12C was read as MT1-MMP act inh -5, NOD2 RIPK2 PPI 3, TLR9-MyD88 inh 22*, SKN-1 inh -7, TLR9-MyD88 cf 4, BLA nonselective 1 and TLR9 CHO cytotox 0.
Screening C=CCn1nc2n(c1=O)-c1ccccc1SC2 returned MT1-MMP act inh 1, NOD2 RIPK2 PPI 1, TLR9-MyD88 inh 23*, SKN-1 inh 8, TLR9-MyD88 cf 0, BLA nonselective 3 and TLR9 CHO cytotox -2.
`C(#CC1CCCCC1)c1ccc2c(c1)COc1c3ccccc3nn1-2` gave MT1-MMP act inh 1, NOD2 RIPK2 PPI -3, TLR9-MyD88 inh 3 and SKN-1 inh 0.
`CC1CCCCC12NC(=O)N(CC(=O)N1CCN(S(=O)(=O)c3ccc(Cl)s3)CC1)C2=O` (stereo not drawn) gave MT1-MMP act inh -8, NOD2 RIPK2 PPI -8, TLR9-MyD88 inh 1 and SKN-1 inh -14.
For O=C1c2ccccc2NC(c2ccc(-c3ccc(C(F)(F)F)cc3)o2)N1O (stereo not drawn) the results were MT1-MMP act inh -1, NOD2 RIPK2 PPI 4, TLR9-MyD88 inh 24*, SKN-1 inh 11, TLR9-MyD88 cf 4, BLA nonselective 5 and TLR9 CHO cytotox 41*.
For COc1ccccc1NS(=O)(=O)NC(=O)c1c(C)[nH]c2ccccc12 the results were MT1-MMP act inh -3, NOD2 RIPK2 PPI -6, TLR9-MyD88 inh 21*, SKN-1 inh 11, TLR9-MyD88 cf -2, BLA nonselective -4 and TLR9 CHO cytotox 3.
`O=C(NCc1ccco1)c1cccc2c1C(=O)c1ccc(/C=C/c3ccccc3)cc1S2(=O)=O` gave MT1-MMP act inh -6, NOD2 RIPK2 PPI 5, TLR9-MyD88 inh 30*, SKN-1 inh 22, TLR9-MyD88 cf 47*, BLA nonselective 52* and TLR9 CHO cytotox 12*.
Screening COc1cc(/C=C2\SC(=S)N(Nc3ncc(C(F)(F)F)cc3Cl)C2=O)ccc1O returned TLR4 MyD88 comp 11, MT1-MMP act inh -26, NOD2 RIPK2 PPI 13, TLR9-MyD88 inh 26*, SKN-1 inh 13, TLR9-MyD88 cf 1, BLA nonselective 2 and TLR9 CHO cytotox 4.
For O=c1[nH]ncc(NCCc2ccccc2)c1Cl the results were TLR4 MyD88 comp -6, MT1-MMP act inh 2, NOD2 RIPK2 PPI -5, TLR9-MyD88 inh 24*, SKN-1 inh 0, TLR9-MyD88 cf -8, BLA nonselective -5 and TLR9 CHO cytotox -1.
`Cc1occc1C(=O)N/N=C/C1=C(N2CCOCC2)C(=C/c2ccc(Cl)cc2Cl)/CC1` gave MT1-MMP act inh -7, NOD2 RIPK2 PPI -1, TLR9-MyD88 inh -15 and SKN-1 inh -5.
For Nc1c(C(=O)NCc2ccccc2)c2nc3ccccc3nc2n1CCCN1CCOCC1 the results were TLR4 MyD88 comp -22, MT1-MMP act inh 1, NOD2 RIPK2 PPI 2, TLR9-MyD88 inh -15 and SKN-1 inh 10.
`O=Nc1c(O)n(Cc2cccc(C(F)(F)F)c2)c2ccccc12` gave TLR4 MyD88 comp 12, MT1-MMP act inh -5, NOD2 RIPK2 PPI 13, TLR9-MyD88 inh 33*, SKN-1 inh -4, TLR9-MyD88 cf 9, BLA nonselective 9 and TLR9 CHO cytotox 2.
